Compound activity deposited in PubChem BioAssay by several laboratories.
In the library only some 2.5% were active in any assay of this set; here they are far more common.
NadD block: NadD (S. aureus) enzyme inhibition | purified NadD enzyme, colorimetric absorbance read-out | inhibition, % at 20 µM | 360,000 tested, 0.78% active | AID 602399; in the data active = inhibition above about 26%
SENP1 inh: blocks the human SENP1 SUMO protease catalytic domain; Q9P0U3; recombinant SENP1 catalytic domain, CyPet-SUMO1-YPet FRET cleavage; inhibition, % at 10 µM; 360,000 tested, 0.21% active; AID 624204;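 active = inhibition at least 30% at 10 µM, raw YFP signal under a set limit, fluorescence ratio 0.5 to 1.5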;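 also: 0% = enzyme with DMSO and 100% = no enzyme wells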
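Test system: hSENP1 catalytic domain, recombinant; Amount: 20 pM final SENP1 enzyme; Medium: Tris pH 8 buffer plus EDTA, NaCl, BME, BSA, NP40, catalase; Schedule: 50 min enzyme reaction, room temperature, light-protected; Technique: FRET fluorescence in CFP and YFP emission channels; Controls: no-enzyme wells low, DMSO-plus-enzyme wells high control.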
Beta2AR agonist: agonists of human beta-2 adrenergic receptor inducing internalization. Am2.2-beta2AR cells, FAP receptor internalization, flow cytometry. response, % (concentration not given with the values). 340,000 tested, 0.43% active;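 active = response above a set limit, near 3 SD of response in nonfluorescent compounds, cut at about 42% in these data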
ABHD5 PLIN5 PPI: ABHD5-PLIN5 protein interaction inhibition; Q00G26+Q8WTS1; Split G. princeps luciferase complementation, luminescence, 4 h; inhibition, % at 4 µM; 360,000 tested, 0.78% active; AID 602281;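 active = inhibition above the mean inhibition across every tested compound plus 3 SD, cut at about 22% in these data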;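 also: 0% = DMSO only wells and the 100% control is not disclosed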
Target sequence (Q00G26 whole entry, looked up): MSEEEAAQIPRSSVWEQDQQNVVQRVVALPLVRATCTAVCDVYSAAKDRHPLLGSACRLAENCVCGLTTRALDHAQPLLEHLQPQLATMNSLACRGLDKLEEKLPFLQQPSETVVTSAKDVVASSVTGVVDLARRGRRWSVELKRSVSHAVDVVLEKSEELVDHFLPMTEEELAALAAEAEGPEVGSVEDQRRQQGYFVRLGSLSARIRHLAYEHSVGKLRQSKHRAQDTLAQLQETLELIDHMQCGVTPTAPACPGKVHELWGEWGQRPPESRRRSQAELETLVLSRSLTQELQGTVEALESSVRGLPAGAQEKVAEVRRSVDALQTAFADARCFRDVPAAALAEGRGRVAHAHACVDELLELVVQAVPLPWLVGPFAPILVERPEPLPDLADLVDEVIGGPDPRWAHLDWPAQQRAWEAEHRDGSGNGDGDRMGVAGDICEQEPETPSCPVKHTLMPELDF
Target sequence (Q8WTS1 whole entry, looked up): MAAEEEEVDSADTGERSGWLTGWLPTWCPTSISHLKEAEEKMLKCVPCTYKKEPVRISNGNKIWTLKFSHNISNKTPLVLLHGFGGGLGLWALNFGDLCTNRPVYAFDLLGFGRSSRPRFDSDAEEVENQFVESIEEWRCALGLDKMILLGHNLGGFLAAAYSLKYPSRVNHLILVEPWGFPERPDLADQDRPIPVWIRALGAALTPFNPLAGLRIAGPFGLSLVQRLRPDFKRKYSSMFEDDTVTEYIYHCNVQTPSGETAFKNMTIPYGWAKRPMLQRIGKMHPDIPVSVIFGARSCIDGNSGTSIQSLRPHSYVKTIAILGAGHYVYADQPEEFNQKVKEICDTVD
GRK2 aptamer HTS: blocks RNA aptamer binding to human GRK2; bead flow cytometry, FAM-aptamer displacement from GRK2; inhibition of aptamer binding, % at 10 µM; AID 488847; 330,000 tested, 0.59% active; P25098;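 active = inhibition of aptamer binding above 40%, roughly 3 SD of noise, on plates passing a quality check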;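 also: median bead fluorescence of bound FAM aptamer so fluorescent compounds give negative values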
GRK2 inh confirm: human GRK2 inhibition confirmation, cherry pick 1 | 2,000 tested, 4% active | shares compounds with GRK2 aptamer HTS | aptamer displacement, % at 10 µM | bead-bound GRK2, FAM-aptamer displacement, flow cytometry | AID 504451;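 active = aptamer displacement above 40%, near three times the noise of non-fluorescent compounds, on plates passing quality checks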;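 also: negative values mostly reflect intrinsic compound fluorescence rather than true enhancement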
Aptamer quench SP: counter-screen for GRK2 aptamer inhibitors: fluorescent aptamer quenchers; shares compounds with GRK2 aptamer HTS; Carboxyfluorescein RNA aptamer on beads, flow cytometry quenching; stronger effect = lower value; fluorescence response (% of DMSO), % at 10 µM; AID 504580; 2,000 tested, under 10 active;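 active = compounds that quench the bead-bound fluorescent RNA probe, cutting fluorescence to under half of the solvent control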;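 also: counterscreen run without GRK2 so only probe quenching by compound is measured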
GRK2 confirm 2: confirmation of human GRK2 inhibitors binding RNA aptamer site; shares compounds with GRK2 aptamer HTS; bead-bound GRK2, FAM-aptamer displacement, flow cytometry; inhibition of aptamer binding, % at 10 µM; 360 tested, under 10 active; AID 504782;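 active = inhibition of aptamer binding above 40%, about triple the noise seen with nonglowing compounds, on plates passing quality control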;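 also: negative values mostly come from compounds that fluoresce themselves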
FAM quench SP: quenches fluorescent RNA aptamer, GRK2 hit artifact | shares compounds with GRK2 aptamer HTS | fluorescence response vs DMSO, % at 10 µM | AID 588494 | 360 tested, under 10 active | carboxyfluorescein RNA aptamer beads, flow cytometry quenching; stronger effect = lower value;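 active = response vs DMSO under 50%, meaning signal dropped by over half, treated as fluorescence quencher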;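 also: labelled aptamer on streptavidin beads without GRK2 as a quench counter-screen; 100% = bead fluorescence of DMSO wells and lower means quenching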
* marks the source's active call; other numbers are inactive results; . = no result shown.

SMILES	NadD block	SENP1 inh	Beta2AR agonist	ABHD5 PLIN5 PPI	GRK2 aptamer HTS	GRK2 inh confirm	Aptamer quench SP	others
COc1cccc(CNC(=O)CN2C(=O)CCSc3ccc(S(=O)(=O)N4CCCC4)cc32)c1	2	2	3	12	4	.	.
Cc1cc(C)c(C(=O)Nc2ccc(S(=O)(=O)Nc3onc(C)c3C)cc2)c(C)c1	-4	1	-5	5	37	-5	98
COc1cc(-c2ccc3c(=O)c4ccccc4sc3c2)cc(OC)c1OC	-5	1	9	-3	100*	.	.	GRK2 confirm 2=-11;FAM quench SP=99
COc1ccc(N(CC(=O)NC2CCCC2)S(=O)(=O)c2c(C)[nH]c(=O)[nH]c2=O)cc1	0	2	6	-1	23	4	97
O=C(NNS(=O)(=O)c1ccc([N+](=O)[O-])cc1)C(=O)Nc1cccc(C(=O)O)c1	-2	4	5	-1	69*	5	102
Cc1ccc(NC(=O)c2ccc(CSc3nnc(-c4ccncc4)n3C)cc2)cc1	-1	0	0	1	0	.	.
CCN1CCN(c2cc(C)c3cc(NC(=S)N(C)Cc4ccccc4)ccc3n2)CC1	-1	-9	9	6	1	1	98
C#CCOCCOCCOCCNc1nc(N2CCN(C(=O)CCCCCCCCCCNC(=O)[C@H](CO)n3cc(CCCCCN)nn3)CC2)nc(N2CCN(C(=O)CCCCCCCCCCNC(=O)[C@H](CCCN=C(N)N)n3cc(C[C@@H](C)CC)nn3)CC2)n1	.	.	.	.	0	.	.
CCOC(=O)c1c(C)nc(C)c(C(=O)OCC)c1-c1ccc(O)c(OC)c1	0	1	9	-6	0	.	.
CC1(C)CC(NC(=S)NC2CC2)CC(C)(C)N1	-21	0	-6	-6	69*	0	98
CC(=O)Nc1ccc(C(=O)Nc2nc(-c3ccccn3)cs2)cc1	6	0	-2	2	1	.	.
CC(=O)c1cccc(S(=O)(=O)N2CCn3cccc3C2C)c1 (centres undefined)	1	-17	5	0	0	.	.
COCCNC(=O)Cn1ccc2cc(S(=O)(=O)N3CCCCCC3)ccc21	-2	2	-3	-6	4	.	.
CCc1ccc(NS(=O)(=O)c2ccc3c(c2)CCN3C(=O)CCC(=O)O)cc1	-1	0	-1	2	52*	.	.	GRK2 confirm 2=6;FAM quench SP=102
O=C(NC1CCCCC1)C(c1cccs1)N(C(=O)c1ccccn1)c1ccccc1 (centres undefined)	-11	3	-2	-1	0	.	.
CCOc1ccc(NC(=O)CN(C)C(=O)c2ccc(COc3ccccc3)cc2)cc1OCC	-5	-2	3	0	33	-3	95
Cc1cc(NC(=O)CN2C(=O)NC3(CCCCC3)C2=O)ccc1N1CCCC1	3	-8	0	-9	.	.	.
CC(Oc1cccnc1[N+](=O)[O-])C(=O)N1CCc2ccccc21 (centres undefined)	1	3	8	15	33	2	104
O=[N+]([O-])c1ccc2nc(SCc3cn4cccnc4n3)[nH]c2c1	1	0	-4	0	89*	-1	99
COC(=O)c1ccc(Oc2ccc3nncn3n2)cc1	5	0	2	3	49*	0	100
CC1=Nn2c(nnc2-c2cc(-c3ccccc3)n[nH]2)SC1	7	1	-8	-1	0	.	.
Cc1nnc(SCc2ccc(CC(=O)O)cc2)o1	-3	2	-5	-1	54*	3	102
Cc1ccccc1C(=O)Nc1cccc(-c2ccc(N3CCOCC3)nn2)c1	2	0	1	2	1	-3	96
COc1cc(-c2ccc3c(=O)c4ccccc4n(C)c3c2)cc(OC)c1OC	-14	-24	7	11	2	.	.
CSc1ccc(C=O)cc1	10	2	0	4	73*	-14	93
SMILES	NadD block	SENP1 inh	Beta2AR agonist	ABHD5 PLIN5 PPI	GRK2 aptamer HTS	GRK2 inh confirm	Aptamer quench SP	others
COc1ccc(CN2C(=O)c3cccnc3C2Nc2ccc(OC)c(Cl)c2)cc1 (centres undefined)	5	0	-11	-1	0	.	.
COc1ccc(SCC(=O)Nc2ccccc2Cl)cc1	-10	1	7	1	65*	.	.	GRK2 confirm 2=3;FAM quench SP=101
CN(C)CCNC(=O)c1ccc(CS(=O)(=O)c2c(Cl)cccc2Cl)o1	-3	2	1	2	0	.	.
Cn1c(N)c(C(=O)COC(=O)CCCN2C(=O)c3ccccc3C2=O)c(=O)n(C)c1=O	0	0	5	5	93*	1	99
CN(c1ncc(C(F)(F)F)cc1Cl)N1C(=O)c2cccc([N+](=O)[O-])c2C1=O	4	2	-7	-1	57*	0	102
O=C1CN(C(=O)c2ccccn2)c2ccccc2N1	2	0	0	-2	0	.	.
O=c1[nH]c(=O)n(Cc2ccccc2)c2nc(-c3ccc(Oc4ccc(F)cc4)c([N+](=O)[O-])c3)n(CCO)c12	21	-2	-5	4	0	.	.
CC(C)(C)c1ccc(C(=O)Nc2cccc(-n3cnnn3)c2)cc1	-9	2	17	-17	0	.	.
COc1ccc(/C=C2\CCc3c2nc2ccccc2c3C(=O)O)cc1OC	6	-31	10	0	1	17	100
COc1ccccc1NC(=S)N1C2CCC1CC(NC(=O)NC13CC4CC(CC(C4)C1)C3)C2 (centres undefined)	7	-1	3	-2	46*	1	92
O=C(NCc1ccccc1Cl)c1cccc(NC(=O)c2ccccc2)c1	1	0	8	-3	0	2	122
CCCCn1c(N)c(N(CCOC)C(=O)CC(NC(=O)c2ccccc2)c2ccccc2)c(=O)[nH]c1=O (centres undefined)	-1	-1	-2	-6	5	.	.
COc1ccc(CNC(=O)c2cccc(NC(=O)c3ccccc3)c2)cc1	-6	1	-1	1	2	3	104
CC(=O)N1CCN(C(=O)COC(=O)/C=C/c2ccc(C(F)(F)F)cc2)CC1	6	1	-8	-15	1	.	.
O=C(CSc1cn(CCNC(=O)c2cccs2)c2ccccc12)NC1CCCCC1	-1	1	-11	4	7	.	.	GRK2 confirm 2=-26;FAM quench SP=97
COc1ccc(/C=C/C(=O)c2cc(Cl)cc(Cl)c2O)c(OC)c1	-1	-34	14	0	0	.	.
CN(c1ccccc1)S(=O)(=O)c1cccc(C(=O)NC2CCCC2)c1	-3	-2	-7	-3	2	.	.
O=C(O)CSc1nc2sc3c(c2c(=O)n1-c1ccccc1)CCC3	1	-1	-4	1	3	.	.	GRK2 confirm 2=-22;FAM quench SP=104
